Laboratory results from ChEMBL document CHEMBL4610116, “Salicylanilide Analog Minimizes Relapse of Clostridioides difficile Infection in Mice” (J Med Chem, 2020).
Converted amounts (≈) assume the structure as drawn. The source made the active and inactive calls. No cut-off for these calls is given here.

What was measured:
Clostridioides difficile [1] = assay: Antimicrobial activity against Clostridioides difficile CD10463 incubated for 20 to 24 hrs by broth microdilution method; assay type: functional
Summary of the method: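 Broth microdilution in pre-reduced BHIS using two-fold serial dilutions and ~5 × 10⁵ cfu/mL inoculum. Incubated 20–24 h at 37°C, anaerobic (8% H₂, 8% CO₂, 84% N₂). MIC read by the Lambert-Pearson method; duplicates.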

[2] = Tmax in non-antibioticc-treated C57Bl/6J mouse at 0.3 mg/kg, iv and measured after 5 mins to 24 hrs by LC/MS-SRM analysis; assay type: ADME, organism-based; conditions: in vivo
Summary of the method: (§1)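 Non-antibiotic-treated C57Bl/6J mice given a single i.v. dose of 0.3 mg/kg; n = 3 per time point. Bled at 5, 10, 30 min and 1, 2, 4, 8, 24 h. Plasma mixed with 2 volumes acetonitrile containing internal standard, centrifuged, supernatant quantified by LC/MS-SRM.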

[3] = Half life in non-antibioticc-treated C57Bl/6J mouse at 0.3 mg/kg, iv and measured after 5 mins to 24 hrs by LC/MS-SRM analysis; assay type: ADME, organism-based; conditions: in vivo; summary of the method: as §1
[4] = Tmax in cefoperazone-treated C57Bl/6J mouse at 1 mg/kg, po dosed each day for 5 days by LC/MS-SRM analysis; assay type: ADME, organism-based; conditions: in vivo
Summary of the method: (§2)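 C57Bl/6J mice pre-treated with cefoperazone 0.5 mg/mL in drinking water for 10 days, then a 2-day washout. Oral dose of 1 mg/kg given daily for 5 days. Bled at 5, 10, 30 min and 1, 2, 4, 10, 24 h after dosing on the first and final days; n = 3 per time point. Plasma mixed with 2 volumes acetonitrile containing internal standard, centrifuged, supernatant analysed by LC/MS-SRM.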

[5] = AUC in cefoperazone-treated C57Bl/6J mouse at 1 mg/kg, po dosed each day for 5 days by LC/MS-SRM analysis; assay type: ADME, organism-based; conditions: in vivo; summary of the method: as §2
[6] = Oral bioavailability in cefoperazone-treated C57Bl/6J mouse at 1 mg/kg dosed each day for 5 days by LC/MS-SRM analysis; assay type: ADME, organism-based; conditions: in vivo
[7] = Ratio of Cmin in cecum of cefoperazone-treated C57Bl/6J mouse at 1 mg/kg, po dosed each day for 5 days and measured over 24 hrs post last dose by LC/MS-SRM analysis to MIC for antimicrobial activity against Clostridioides difficile CD10463 incubated for 20 to 24 hrs by broth microdilution method; assay type: ADME, organism-based; conditions: in vivo
[8] = Cytotoxicity in HEK293T/17 cells assessed as reduction in cell viability incubated for 16 hrs by MTS assay; assay type: cell-based; conditions: human
Summary of the method: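 HEK 293T/17 cells seeded at 2 × 10⁴ per well in DMEM and allowed to adhere 24 h at 37°C, 5% CO₂. Exposed to 0.020–40 µM compound in DMEM for 16 h, then MTS read-out after 1 h at 37°C. Normalized to untreated cells and to 0.2 mM digitonin; duplicates.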

Clostridioides difficile [9] = assay: (§3) Suppression of relapse of Clostridioides difficile 630 infection in cefoperazone-treated C57BL/6J mouse model of recurrent Clostridioides difficile 630 infection assessed as reduction in microbial load (total vegetative cells plus spores) at 5 mg/kg, po for 5 days from day 4 to 9 after infection with spores; assay type: functional, organism-based
Summary of the method: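 Five-week-old C57BL/6J mice of both sexes given cefoperazone 0.5 mg/ml in drinking water for 5 days, then a 2-day washout. Oral challenge with C. difficile 630 spores on day 0. Oral gavage in 2-(hydroxypropyl)-cyclodextrin vehicle on days 4–9; n = 6 per group. Body weight recorded daily. Feces or cecal contents suspended 1:10 in PBS, serially diluted and plated on TCCFA, incubated anaerobically at 37°C for 24 h; results as CFU/g.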

[10] = Effect on gut microbiota in cefoperazone-treated C57BL/6J mouse model of recurrent Clostridioides difficile 630 infection assessed as increase in alpha-diversity at 5 mg/kg, po for 5 days from day 4 to 9 after infection with spores measured on day day 14 by 16S rRNA Illumina sequencing analysis; assay type: ADME, organism-based; conditions: in vivo, 120 h
Summary of the method: (§4)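 Recurrent CDI model in cefoperazone-treated C57BL/6J mice challenged with strain 630 and gavaged on days 4–9 (n = 6 per group). Cecal tissue snips collected at necropsy underwent 16S rRNA gene community sequencing on Illumina MiSeq.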

Clostridioides difficile [11] = assay: as §3, with “group-Proteobacteria level” for “microbial load (total vegetative cells plus spores)”, “spores measured on day day 14” for “spores”; assay type: functional, organism-based; summary of the method: as §4

## O=C(Nc1cc(C(F)(F)F)c(Oc2ccc(Cl)cc2)c(C(F)(F)F)c1)c1cc(Cl)cc(Cl)c1O
Clostridioides difficile [1]
  MIC: 0.03 µM (≈ 0.0163 µg/mL)
[2]
  Tmax: 0.17 h
[3]
  half-life: 5 h
[4]
  Tmax: 2 h
[5]
  AUC at 120 h: 23.2 µM·h
[6]
  bioavailability: 76%
[7]
  Ratio: 100
[8]
  Activity: > 2.5 µM
Clostridioides difficile [9]
  Activity: Active
[10]
  Activity: Non-Toxic
Clostridioides difficile [11]
  Activity: Active
